Results published in ChEMBL document CHEMBL1250450, “Well-defined regions of the Plasmodium falciparum reticulocyte binding protein homologue 4 mediate interaction with red blood cell membrane” (J Med Chem, 2010).

Key:
Homo sapiens [1] = organism: Homo sapiens; assay: Binding affinity to RBC membrane receptor in human RBC assessed as specific binding activity measured as ratio of specifically bound peptide/added peptide by gamma counter
How it was run: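 1 × 10^8 healthy-donor RBCs incubated in triplicate with four rising concentrations of 125I-peptide (0-560 nM), with or without unlabeled peptide, then washed in HBS (pH 7.4) and gamma-counted. Specific binding (total minus nonspecific) plotted against added peptide; the slope is the specific binding activity. The HABP cutoff is ≥2%.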

Plasmodium falciparum [2] = assay: Antiplasmodial activity against Plasmodium falciparum FCB2 assessed as inhibition of merozoite invasion of neuraminidase pretreated human erythrocytes at 200 uM after 18 hrs using hydroethidine staining by flow cytometry; assay type: functional
How it was run: (§1)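 Schizont-synchronized P. falciparum FCB-2 cultures incubated in triplicate with peptide (100 and 200 μM) using normal RBCs or, for the neuraminidase line, neuraminidase-treated RBCs. 37 °C for 18 h under 5% O2, 5% CO2, 90% N2. Cells washed with PBS, hydroethidine-labeled, read by flow cytometry (FL2). Inhibition controls were EGTA- and chloroquine-treated infected RBCs; uninfected RBCs served as invasion control.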

Plasmodium falciparum [3] = assay: Antiplasmodial activity against Plasmodium falciparum FCB2 assessed as inhibition of merozoite invasion of human erythrocytes at 200 uM after 18 hrs using hydroethidine staining by flow cytometry; assay type: functional; conditions: FCB2, 18 h; how it was run: as §1
Homo sapiens [4] = organism: Homo sapiens; assay: Binding affinity to RBC membrane receptor in 150 uU/mL neuraminidase pretreated human RBC relative to untreated RBC
How it was run: (§2)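 Human RBCs (60% hematocrit) treated 1 h at 37 °C with neuraminidase (150 μU/mL), chymotrypsin (1 mg/mL) or trypsin (1 mg/mL). Standard radiolabeled-peptide binding then run on treated cells at 20% hematocrit. Binding expressed relative to untreated RBCs set as 100%.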

Homo sapiens [5] = organism: Homo sapiens; assay: Binding affinity to RBC membrane receptor in 1 mg/mL chymotrypsin pretreated human RBC relative to untreated RBC; how it was run: as §2
Homo sapiens [6] = organism: Homo sapiens; assay: Binding affinity to RBC membrane receptor in 1 mg/mL trypsin pretreated human RBC relative to untreated RBC; how it was run: as §2

Substance | Activity (Homo sapiens [1]) | other results
H-KEIKKVLPQLYIPKNEQEYI-OH | < 2% | 
H-KIHTLEELKILTQEINDKNVY-OH | < 2% | 
H-KINNNLKDITHIVINDNNTLY-OH | < 2% | 
H-KNSQNQHDINKTHHTNNNYD-OH |  | inhibition at 200 µM (Plasmodium falciparum [2]): 3%; inhibition at 200 µM (Plasmodium falciparum [3]): 37%
H-KYNLPQERIIKNYNHNGINN-OH | < 2% | 
H-LNIKDKDEKKRKNDNLINNY-OH | < 2% | 
H-LPEHIKQKSVSELNIYMKQI-OH | > 2% | inhibition at 200 µM (Plasmodium falciparum [2]): 42%; inhibition at 200 µM (Plasmodium falciparum [3]): 41%
H-LPVYFDEVEDEVEDEVEDED-OH | < 2% | 
H-LQLLKDIKEIQTKQIDTKINY-OH | < 2% | 
H-MLETTKEQILLLWNNKKISQY-OH | > 2% | 
H-MLSIFQDTKYGKHKNQQILS-OH | > 2% | Activity (Homo sapiens [4]): 200%; Activity (Homo sapiens [5]): 93.2%; inhibition at 200 µM (Plasmodium falciparum [2]): 42%; inhibition at 200 µM (Plasmodium falciparum [3]): 52%; Activity (Homo sapiens [6]): 93%
H-NEEENEMGYGITNKRKNSET-OH | < 2% | inhibition at 200 µM (Plasmodium falciparum [2]): 40%; inhibition at 200 µM (Plasmodium falciparum [3]): 43%
H-NGQKLKTDIILNSFVQINSSY-OH | < 2% | 
H-NHVELYIKNFQKNKIQIHKN-OH | < 2% | 
H-NILMDEIENYVKKYTESNRI-OH | > 2% | Activity (Homo sapiens [4]): 94.3%; Activity (Homo sapiens [5]): 169%; inhibition at 200 µM (Plasmodium falciparum [2]): 49%; inhibition at 200 µM (Plasmodium falciparum [3]): 46%; Activity (Homo sapiens [6]): 220%
H-NISQNYNNHSLSFVHSINNH-OH | < 2% | 

Substance | Activity (Homo sapiens [1]) | other results
H-NLTNSTQEYINQIKAIPTNL-OH | < 2% | 
H-NNEHANEKNIYNEHTNENNI-OH | < 2% | 
H-NNLKDNIQININNIKSIIRNY-OH | < 2% | 
H-NTTETQLNHIKQNINHFKYF-OH | > 2% | Activity (Homo sapiens [4]): 89.5%; Activity (Homo sapiens [5]): 135%; inhibition at 200 µM (Plasmodium falciparum [2]): 97%; inhibition at 200 µM (Plasmodium falciparum [3]): 97%; Activity (Homo sapiens [6]): 55.5%
H-NYEHPNNYQQKNDEKISLQH-OH | < 2% | 
H-PPNSPFRSYYDKNLNKDINE-OH | < 2% | 
H-QEFNKKIQHFKEETQIMIWKY-OH | < 2% | 
H-QENITTFENQYKDLIIKMNH-OH | < 2% | 
H-QFYINEKNYNNNHDDHNDDH-OH | < 2% | 
H-QNYNQENQEKSKMIDSENEK-OH |  | inhibition at 200 µM (Plasmodium falciparum [2]): 37%; inhibition at 200 µM (Plasmodium falciparum [3]): 39%
H-TCHSIQTLLNNLISSKIIFKY-OH | < 2% | 
H-TFNMYYNDIQQIKIKINQNE-OH | < 2% | 
H-YNNNHDKQNEHKYNQGKSSG-OH | < 2% | 
H-YNTSSQQKNNLHTNNNSNSR-OH | < 2% | 
H-YTTFKYLQTLNKSLYDSIYK-OH | < 2% | 
